Measurements collected from several papers.
Protocols differ between the studies behind these lines.
Medium: Caco-2

For `O=c1c(O[C@@H]2O[C@H](CO)[C@H](O)[C@H](O)[C@H]2O)c(-c2ccc(O)c(O)c2)oc2cc(O)cc(O)c12`, the efflux ratio was 1.56 (200 µg/mL).
`C[C@H]1O[C@@H](O[C@H]2[C@@H](O)C[C@H](O[C@H]3[C@@H](O)C[C@H](O[C@H]4CC[C@@]5(C)[C@H](CC[C@@H]6[C@@H]5C[C@@H](O)[C@]5(C)[C@@H](C7=CC(=O)OC7)CC[C@]65O)C4)O[C@@H]3C)O[C@@H]2C)C[C@H](O)[C@@H]1O` has an efflux ratio of 28.3 (10 µM; 2 h).
With `O=C(NCc1nc(-c2ccc(C(F)(F)F)cc2)cs1)[C@H]1CCCN(C(=O)COCCN2CCCC2)C1` the efflux ratio was 46.
The efflux ratio of `COc1cc(NC(=O)Cn2cc(Cl)c3cc(F)c(-c4cnn(C)c4)cc32)cc(OC)c1OC` is reported as 18.2.
For `CC[C@]1(O)C[C@@H]2CN(CCc3c([nH]c4ccccc34)[C@@](C(=O)OC)(c3cc4c(cc3OC)N(C)[C@H]3[C@@](O)(C(=O)OC)[C@H](OC(C)=O)[C@]5(CC)C=CCN6CC[C@]43[C@@H]65)C2)C1`, the efflux ratio was 13.5 (10 µM; 2 h).
With `Cc1cc(C)c(CNC(=O)c2cc(Cl)c3c(c2C)O[C@@](C)([C@H]2CC[C@H](N(C)C)CC2)O3)c(=O)[nH]1` the efflux ratio was 52.4 (1 µM).
`CC(C)c1nc(N(C)S(C)(=O)=O)nc(-c2ccc(F)cc2)c1/C=C/[C@@H](O)C[C@@H](O)CC(=O)O` has an efflux ratio of 142 (5 µM; 2 h).
`N#Cc1ccc(C[C@H](Nc2nnc(-c3ccc(F)cc3)s2)C(=O)N2CCc3ccccc32)cc1` has an efflux ratio of > 20 (100 µM; 2 h).
`O=C(NCc1nc(-c2ccc(C(F)(F)F)cc2)cs1)[C@H]1CCCN(C(=O)COCCN2CCCCC2)C1` has an efflux ratio of 27.
The efflux ratio of `O=c1cc(-c2ccc(O)cc2)oc2c([C@@H]3O[C@H](CO)[C@@H](O)[C@H](O)[C@H]3O)c(O)cc(O)c12` is reported as 1.28 (200 µg/mL).
`O=C(NCc1nc(-c2ccc(C(F)(F)F)cc2)cs1)[C@H]1CCCN(C(=O)CO[C@H]2CCCNC2)C1` gave an efflux ratio of 160.
For `N#Cc1ccc(C[C@H](Nc2nnc(-c3ccc(F)cc3)o2)C(=O)N2CCc3ccccc32)cc1`, the efflux ratio was 3.8 (100 µM; 2 h).
With `COCC(=O)N1CCC[C@H](C(=O)NCc2nc(-c3ccccc3)cs2)C1` the efflux ratio was 1.
For `Cc1ccc(N(c2ccc(NC(=O)CN(C)c3ccccc3N3CCCC3=O)cc2)C(C)C)cc1`, the efflux ratio was 2.3.
